Results reported in ChEMBL document CHEMBL1135654, “Antitumor agents. 1. Synthesis, biological evaluation, and molecular modeling of 5H-pyrido[3,2-a]phenoxazin-5-one, a compound with potent antiproliferative activity” (J Med Chem, 2002).
pIC50: −log10 of the molar value.

Columns and labels:
[1] = system: CCRF-SB; assay: Antitumor activity against human acute B-lymphoblastic leukemia CCRF-SB cells; type: functional, cell-based
Summary of the method: (§1)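 Leukemia/lymphoma cells in exponential growth resuspended at 1 × 10^5 cells/mL in RPMI 1640 (10% FCS, antibiotics) with serial dilutions of drug (DMSO stock 200 µM diluted in medium). Viability by MTT after 96 h at 37 °C, 5% CO2. Growth expressed as % of untreated controls; IC50 by linear regression. Controls underwent ≥3 rounds of multiplication. Mean of three independent determinations.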

[2] = (§2) Cytotoxicity for Peripheral blood Lymphocytes; type: functional; details: Homo sapiens
Summary of the method: (§3)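 Human PBL from HIV-negative donors, isolated on Ficoll-Hypaque. Resting cells (1 × 10^6/mL) exposed up to 3 days to serial drug dilutions, washed, PHA-stimulated 24 h, diluted to 1 × 10^5/mL with PHA and IL-2, viability read after 6 days at 37 °C. Alternatively, PBL stimulated with PHA (2.5 µg/mL) 24 h, then grown with PHA, IL-2 (50 U/mL) and drug, and viable cells counted at day 6. Mean ± SD, three experiments.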

[3] = system: 5637; assay: Antitumor activity against human bladder carcinoma 5637 cells; type: functional, cell-based
Summary of the method: (§4)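 Solid-tumor cells in exponential growth seeded at 5 × 10^4 cells/mL in their own medium with 10% FCS, allowed to adhere 16 h, then serially diluted drug added (DMSO stock 200 µM diluted in medium). MTT viability read 4 days later, 37 °C, 5% CO2. IC50 by linear regression from % of untreated control growth. Three independent determinations.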

[4] = as §2; type: functional; details: Homo sapiens; summary of the method: as §3; remark: listed apart in the source
[5] = system: C8166; assay: Antitumor activity against […] human acute T-lymphoblastic leukemia C8166 cells; type: functional, cell-based; summary of the method: as §1
[6] = system: WIL2-NS; assay: Anti tumor activity against human splenic B-lympho blastoid Wil2-NS cells; type: functional, cell-based; summary of the method: as §1
[7] = system: MT4; assay: Antitumor activity against […] human acute T-lymphoblastic leukemia MT-4 cells; type: functional, cell-based; summary of the method: as §1
[8] = system: SK-MEL-28; assay: Antitumor activity against human skin melanoma […] cells; type: functional, cell-based; summary of the method: as §4
[9] = system: CCRF-CEM; assay: Antitumor activity against human acute T-lymphoblastic leukemia CCRF-CEM cells; type: functional, cell-based; summary of the method: as §1
[10] = Effect on the proliferation Wild -type and Drug- resistant KB subclones passaged in the presence of vincristine 0.02 uM; type: functional, Homo sapiens
Summary of the method: (§5)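 Cells seeded at 5 × 10^4 cells/mL, adhered 16 h, exposed to serial drug dilutions; MTT after 4 days. IC50 by linear regression versus untreated controls; mean ± SD of three independent determinations.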

[11] = system: ACHN; assay: Antitumor activity against human renal adenocarcinoma ACHN cells; type: functional, cell-based; summary of the method: as §4
[12] = system: HepG2; assay: Antitumor activity against human hepatocellular carcinoma HepG2 cells; type: functional, cell-based; summary of the method: as §4
[13] = system: CRL-7065 cell line; assay: Antitumor activity against human foreskin fibroblasts CRL7065 cells; type: functional, cell-based; summary of the method: as §4
[14] = system: SK-MES-1; assay: Antitumor activity against human lung squamous carcinoma SK-MES-1 cells; type: functional, cell-based; summary of the method: as §4
[15] = system: MCF7; assay: Antitumor activity against human breast adenocarcinoma MCF-7 cells; type: functional, cell-based; summary of the method: as §4
[16] = system: HT-29; assay: Antitumor activity against human colon adenocarcinoma HT-29 cells; type: functional, cell-based; summary of the method: as §4
[17] = Compound concentration required to reduce the cell proliferation of Wild type and Drug- resistant human nasopharyngeal carcinoma KB cells by 50%; type: functional, cell-based; summary of the method: as §5
[18] = Compound concentration required to reduce the cell proliferation of Wild type and Drug- resistant KB subclones passaged in the presence of doxorubicin 0.09 uM by 50%; type: functional; details: Homo sapiens; summary of the method: as §5
[19] = system: MT4; assay: Antitumor activity against human CD4+T cells expressing the TAT gene of HTLV-1 MT-4 cells; type: functional, cell-based; summary of the method: as §1
[20] = system: Panel leukemia (Carcinoma cell lines); assay: Cytotoxicity for lymphoblastoid cell lines; type: functional; details: Homo sapiens
[21] = system: MOLT-4; assay: Antitumor activity against human acute T-lymphoblastic leukemia MOLT-4 cells; type: functional, cell-based
[22] = Compound concentration required to reduce the cell proliferation of Wild type and drug-resistant KB subclones passaged in the presence of etoposide 7 uM by 50%; type: functional; details: Homo sapiens; summary of the method: as §5
[23] = system: DU-145; assay: Antitumor activity against human prostate carcinoma DU145 cells; type: functional, cell-based; summary of the method: as §4
[24] = system: G-361; assay: Antitumor activity against human skin melanoma G-361 cells; type: functional, cell-based; summary of the method: as §4
[25] = system: HEp-2; assay: Antitumor activity against larynx carcinoma Hep-2 cells; type: functional, cell-based; details: Homo sapiens; summary of the method: as §4
[26] = system: IMR-32; assay: Antitumor activity against human neuroblastoma IMR32 cells; type: functional, cell-based; summary of the method: as §4
[27] = system: Raji; assay: Antitumor activity against human Burkitt lym phoma Raji cells; type: functional, cell-based; summary of the method: as §1
[28] = system: HeLa; assay: Antitumor activity against cervix carcinoma Hela cells; type: functional, cell-based; details: Homo sapiens; summary of the method: as §4
[29] = system: WIL2-NS; assay: Antitumor activity against human splenic B-lympho blastoid Wil2-NS cells; type: functional, cell-based; summary of the method: as §1
[30] = system: HeLa; assay: Compound concentration required to reduce the cell proliferation of cervix carcinoma Hela cells by 50%, using MTT method; type: functional, cell-based; details: Homo sapiens; summary of the method: as §4
[31] = system: CCRF-SB; assay: Compound concentration required to reduce the cell proliferation of human acute B-lymphoblastic leukemia CCRF-SB cells by 50%, using MTT method; type: functional, cell-based; summary of the method: as §1
[32] = system: CCRF-CEM; assay: Compound concentration required to reduce the cell proliferation of human acute T-lymphoblastic leukemia CCRF-CEM cells by 50%, using MTT method; type: functional, cell-based; summary of the method: as §1
[33] = system: HEp-2; assay: Compound concentration required to reduce the cell proliferation of larynx carcinoma cells by 50%, using MTT method; type: functional, cell-based; details: Homo sapiens; summary of the method: as §4
[34] = system: MT4; assay: Compound concentration required to reduce the cell proliferation of human CD4+T cells by 50%, using MTT method; type: functional, cell-based; summary of the method: as §1
[35] = system: HEp-2; assay: Compound concentration required to reduce the cell proliferation of larynx carcinoma cells by 50%, using MTT method.; type: functional, cell-based; details: Homo sapiens; summary of the method: as §4
[36] = system: CCRF-SB; assay: Compound concentration required to reduce the cell proliferation of human acute B-lymphoblastic leukemia CCRF-SB cells by 50%, using MTT method.; type: functional, cell-based; summary of the method: as §1
[37] = system: CCRF-CEM; assay: Compound concentration required to reduce the cell proliferation of human acute T-lymphoblastic leukemia CCRF-CEM cells by 50%, using MTT method.; type: functional, cell-based; summary of the method: as §1
[38] = system: MT4; assay: Compound concentration required to reduce the cell proliferation of human CD4+T cells by 50%, using MTT method.; type: functional, cell-based; summary of the method: as §1
[39] = system: HeLa; assay: Compound concentration required to reduce the cell proliferation of cervix carcinoma Hela cells by 50%, using MTT method.; type: functional, cell-based; details: Homo sapiens; summary of the method: as §4

**Q.** Which results are given for `O=c1cc2oc3ccccc3nc-2c2cccnc12`?
**A.** pIC50 [1]: 8.05; CC50 [2]: 30 nM; pIC50 [3]: 8.00; CC50 [4]: 5000 nM; pIC50 [5]: 7.00; pIC50 [6]: 7.30; pIC50 [7]: 8.00; pIC50 [8]: 6.68; pIC50 [9]: 8.00; pIC50 [10]: 7.22; pIC50 [11]: 8.00; pIC50 [12]: 7.30; pIC50 [13]: 6.30; pIC50 [14]: 7.40; pIC50 [15]: 6.64; pIC50 [16]: 6.60; pIC50 [17]: 7.00; pIC50 [18]: 7.40; pIC50 [19]: 8.00; CC50 [20]: 40 nM; pIC50 [21]: 7.40; pIC50 [22]: 7.70; pIC50 [23]: 7.40; pIC50 [24]: 8.00; pIC50 [25]: 7.40; pIC50 [26]: 8.00; pIC50 [27]: 7.40; pIC50 [28]: 6.70

**Q.** What does the source list for `CC[C@]1(O)C[C@H]2CN(CCc3c([nH]c4ccccc34)[C@@](C(=O)OC)(c3cc4c(cc3OC)N(C=O)[C@H]3[C@@](O)(C(=O)OC)[C@H](OC(C)=O)[C@]5(CC)C=CCN6CC[C@]43[C@@H]65)C2)C1` [VINCRISTINE]?
**A.** pIC50 [10]: 6.70; pIC50 [17]: 8.22; pIC50 [18]: 6.15; pIC50 [22]: 7.30

**Q.** With `O=c1cc2sc3ccccc3nc-2c2cccnc12` as the compound, how does the pIC50 [1] read?
**A.** Its pIC50 is 7.10.

**Q.** And the pIC50 [3]?
**A.** The pIC50 was 6.82.

**Q.** And the pIC50 [5]?
**A.** The pIC50 was 6.39.

**Q.** What about the pIC50 [7] of the same compound?
**A.** Its pIC50 is 7.10.

**Q.** What about the pIC50 [8] of the same compound?
**A.** The pIC50 was 6.09.

**Q.** What about the pIC50 [9] of the same compound?
**A.** Its pIC50 is 7.15.

**Q.** And the pIC50 [11]?
**A.** The pIC50 was 5.72.

**Q.** What about the pIC50 [12] of the same compound?
**A.** Its pIC50 is 6.96.

**Q.** What about the pIC50 [13] of the same compound?
**A.** Its pIC50 is 6.09.

**Q.** And the pIC50 [14]?
**A.** The pIC50 was 6.10.

**Q.** What about the pIC50 [15] of the same compound?
**A.** Its pIC50 is 6.19.

**Q.** What about the pIC50 [16] of the same compound?
**A.** Its pIC50 is 5.00.

**Q.** And the pIC50 [19]?
**A.** Its pIC50 is 7.10.

**Q.** And the pIC50 [21]?
**A.** The pIC50 was 6.85.

**Q.** And the pIC50 [29]?
**A.** Its pIC50 is 6.82.

**Q.** And the pIC50 [23]?
**A.** The pIC50 was 6.21.

**Q.** What about the pIC50 [24] of the same compound?
**A.** The pIC50 was 6.66.

**Q.** What about the pIC50 [25] of the same compound?
**A.** The pIC50 was 7.00.

**Q.** What about the pIC50 [26] of the same compound?
**A.** The pIC50 was 6.28.

**Q.** What about the pIC50 [27] of the same compound?
**A.** The pIC50 was 7.52.

**Q.** What about the pIC50 [28] of the same compound?
**A.** Its pIC50 is 6.22.

**Q.** Which results are given for `Nc1cc2nc3ccccc3oc-2cc1=O`?
**A.** pIC50 [30]: 5.57; pIC50 [31]: 6.00; pIC50 [32]: 5.70; pIC50 [33]: 5.74; pIC50 [34]: 5.92

**Q.** With `O=c1ccc2nc3ccccc3oc-2c1` as the compound, how does the pIC50 [35] read?
**A.** Its pIC50 is 4.85.

**Q.** What about the pIC50 [36] of the same compound?
**A.** Its pIC50 is 5.05.

**Q.** What about the pIC50 [37] of the same compound?
**A.** The pIC50 was 4.72.

**Q.** And the pIC50 [38]?
**A.** Its pIC50 is 4.96.

**Q.** What about the pIC50 [39] of the same compound?
**A.** The pIC50 was 4.89.
